Entries after “also recorded” stand apart in the source; their conditions may differ. Like-named read-outs stand apart in the source and are kept apart here.
Test system: patients with relapsed/refractory lymphoma
Type: in vivo, human
Conditions: for Drug-related AE: Skin/SC tissue disorders / Drug-related grade ⩾3 AE: Skin/SC tissue disorders: MedDRA SOC
In short: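 Open-label phase 1 in patients with relapsed/refractory lymphoma after ⩾2 prior therapies. Dosing started at one patient per level with doubling from 0.125 to 1.0 mg/m2, then followed a 3+3 schema up to 3.11 mg/m2. DLTs were assessed in cycle 1, and AEs were graded by NCI-CTCAE v3.0.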

CC(C)C[C@H](NC(=O)CNC(=O)c1cc(Cl)ccc1Cl)B(O)O [ixazomib]
DLTs in cycle 1 (1.76 mg/m^2 cohort): one grade 4 neutropenia | DLTs in cycle 1 (2.34 mg/m^2 cohort): DLTs occurred in one of six DLT-evaluable patients | DLTs in cycle 1 (3.11 mg/m^2 cohort): two DLTs occurred in four DLT-evaluable patients | Patients who reported DLTs (DLT-evaluable population, 28 patients): Four | MTD (maximum tolerated dose) (IV, days 1, 8 and 15 of 28-day cycles): 2.34 mg/m^2 | Drug-related AE: Skin/SC tissue disorders (all doses, Total (n=30)): 8 (27) n (%) | Drug-related grade ⩾3 AE: Skin/SC tissue disorders (all doses, Total (n=30)): 2 (7) n (%) | Drug-related AE: Skin/SC tissue disorders (dose 1.4 mg/m^2 (n=4)): 1 n | Drug-related grade ⩾3 AE: Skin/SC tissue disorders (dose 1.4 mg/m^2 (n=4)): 0 n | Drug-related AE: Skin/SC tissue disorders (dose 1.76 mg/m^2 (n=7)): 2 n | Drug-related grade ⩾3 AE: Skin/SC tissue disorders (dose 1.76 mg/m^2 (n=7)): 0 n | Drug-related AE: Skin/SC tissue disorders (dose 2.34 mg/m^2 (n=10)): 4 n | Drug-related grade ⩾3 AE: Skin/SC tissue disorders (dose 2.34 mg/m^2 (n=10)): 1 n | Drug-related AE: Skin/SC tissue disorders (dose 3.11 mg/m^2 (n=5)): 0 n | Drug-related grade ⩾3 AE: Skin/SC tissue disorders (dose 3.11 mg/m^2 (n=5)): 0 n | Drug-related AE: Skin/SC tissue disorders (dose 0.125–1.0 mg/m^2 (n=4)): 1 n | Drug-related grade ⩾3 AE: Skin/SC tissue disorders (dose 0.125–1.0 mg/m^2 (n=4)): 1 n | Patients with grade ⩾3 neutropenia who required growth factor support (all doses): 2/6 | Patients with grade ⩾3 thrombocytopenia who required platelet transfusions (all doses): 0/4 | Drug-related AE: Abdominal pain (all doses, Total (n=30)): 5 (17) n (%) | Drug-related AE: Any AE (all doses, Total (n=30)): 30 (100) n (%) | Drug-related AE: Arthralgia (all doses, Total (n=30)): 3 (10) n (%) | Drug-related AE: Chills (all doses, Total (n=30)): 4 (13) n (%) | Drug-related AE: Constipation (all doses, Total (n=30)): 3 (10) n (%) | Drug-related AE: Cough (all doses, Total (n=30)): 4 (13) n (%) | Drug-related AE: Decreased appetite (all doses, Total (n=30)): 6 (20) n (%) | Drug-related AE: Decreased platelet count (all doses, Total (n=30)): 3 (10) n (%) | Drug-related AE: Diarrhea (all doses, Total (n=30)): 10 (33) n (%) | Drug-related AE: Dysgeusia (all doses, Total (n=30)): 4 (13) n (%) | Drug-related AE: Fatigue (all doses, Total (n=30)): 13 (43) n (%) | Drug-related AE: Headache (all doses, Total (n=30)): 6 (20) n (%) | Drug-related AE: Hypokalemia (all doses, Total (n=30)): 4 (13) n (%) | Drug-related AE: Lymphopenia (all doses, Total (n=30)): 4 (13) n (%) | Drug-related AE: Nausea (all doses, Total (n=30)): 8 (27) n (%) | Drug-related AE: Neutropenia (all doses, Total (n=30)): 6 (20) n (%) | Drug-related AE: Oral herpes (all doses, Total (n=30)): 4 (13) n (%) | Drug-related AE: Pain in extremity (all doses, Total (n=30)): 3 (10) n (%) | Drug-related AE: Paresthesia (all doses, Total (n=30)): 3 (10) n (%) | Drug-related AE: Peripheral edema (all doses, Total (n=30)): 4 (13) n (%) | Drug-related AE: Pyrexia (all doses, Total (n=30)): 5 (17) n (%) | Drug-related AE: Thrombocytopenia (all doses, Total (n=30)): 8 (27) n (%) | Drug-related AE: Vomiting (all doses, Total (n=30)): 8 (27) n (%) | Drug-related grade ⩾3 AE: Any grade ⩾3 AE (all doses, Total (n=30)): 14 (47) n (%) | Drug-related grade ⩾3 AE: Dehydration (all doses, Total (n=30)): 2 (7) n (%) | Drug-related grade ⩾3 AE: Diarrhea (all doses, Total (n=30)): 3 (10) n (%) | Drug-related grade ⩾3 AE: Lymphopenia (all doses, Total (n=30)): 2 (7) n (%) | Drug-related grade ⩾3 AE: Neutropenia (all doses, Total (n=30)): 6 (20) n (%) | Drug-related grade ⩾3 AE: Thrombocytopenia (all doses, Total (n=30)): 4 (13) n (%) | AEs of Skin and subcutaneous tissue disorders (MedDRA System Organ Class), patients (all doses, n=30): 27% | Drug-related AE: diarrhea, patients (all doses, n=30): 33% | Drug-related AE: fatigue, patients (all doses, n=30): 43% | Drug-related AE: nausea, patients (all doses, n=30): 27% | Drug-related AE: thrombocytopenia, patients (all doses, n=30): 27% | Drug-related AE: vomiting, patients (all doses, n=30): 27% | Drug-related grade ⩾3 AE: diarrhea, patients (all doses, n=30): 10% | Drug-related grade ⩾3 AE: neutropenia, patients (all doses, n=30): 20% | Drug-related grade ⩾3 AE: thrombocytopenia, patients (all doses, n=30): 13% | Drug-related rash, patients (all doses, n=30): 17% | Grade ⩾3 PN (all doses, n=30): no grade ⩾3 events were reported; also recorded: no patient had grade ⩾3 PN | Patients who experienced serious AEs (all doses, n=30): Eight | Patients with drug-related grade ⩾3 AEs (all doses, n=30): 47% | Discontinuation of ixazomib due to AEs (all doses, n=30, data cut-off 1 March 2013): 10% | Patients with grade ⩾3 AEs (all-cause, all doses, n=30): 73% | Drug-related AE: Abdominal pain (dose 1.4 mg/m^2 (n=4)): 0 n | Drug-related AE: Any AE (dose 1.4 mg/m^2 (n=4)): 4 n | Drug-related AE: Arthralgia (dose 1.4 mg/m^2 (n=4)): 0 n | Drug-related AE: Chills (dose 1.4 mg/m^2 (n=4)): 0 n | Drug-related AE: Constipation (dose 1.4 mg/m^2 (n=4)): 0 n | Drug-related AE: Cough (dose 1.4 mg/m^2 (n=4)): 0 n | Drug-related AE: Decreased appetite (dose 1.4 mg/m^2 (n=4)): 1 n | Drug-related AE: Decreased platelet count (dose 1.4 mg/m^2 (n=4)): 0 n | Drug-related AE: Diarrhea (dose 1.4 mg/m^2 (n=4)): 0 n | Drug-related AE: Dysgeusia (dose 1.4 mg/m^2 (n=4)): 1 n | Drug-related AE: Fatigue (dose 1.4 mg/m^2 (n=4)): 2 n | Drug-related AE: Headache (dose 1.4 mg/m^2 (n=4)): 0 n | Drug-related AE: Hypokalemia (dose 1.4 mg/m^2 (n=4)): 0 n | Drug-related AE: Lymphopenia (dose 1.4 mg/m^2 (n=4)): 1 n | Drug-related AE: Nausea (dose 1.4 mg/m^2 (n=4)): 1 n | Drug-related AE: Neutropenia (dose 1.4 mg/m^2 (n=4)): 1 n | Drug-related AE: Oral herpes (dose 1.4 mg/m^2 (n=4)): 1 n | Drug-related AE: Pain in extremity (dose 1.4 mg/m^2 (n=4)): 0 n | Drug-related AE: Paresthesia (dose 1.4 mg/m^2 (n=4)): 1 n | Drug-related AE: Peripheral edema (dose 1.4 mg/m^2 (n=4)): 0 n | Drug-related AE: Pyrexia (dose 1.4 mg/m^2 (n=4)): 0 n | Drug-related AE: Thrombocytopenia (dose 1.4 mg/m^2 (n=4)): 2 n | Drug-related AE: Vomiting (dose 1.4 mg/m^2 (n=4)): 0 n | Drug-related grade ⩾3 AE: Any grade ⩾3 AE (dose 1.4 mg/m^2 (n=4)): 3 n | Drug-related grade ⩾3 AE: Dehydration (dose 1.4 mg/m^2 (n=4)): 0 n | Drug-related grade ⩾3 AE: Diarrhea (dose 1.4 mg/m^2 (n=4)): 0 n | Drug-related grade ⩾3 AE: Lymphopenia (dose 1.4 mg/m^2 (n=4)): 0 n | Drug-related grade ⩾3 AE: Neutropenia (dose 1.4 mg/m^2 (n=4)): 1 n | Drug-related grade ⩾3 AE: Thrombocytopenia (dose 1.4 mg/m^2 (n=4)): 1 n | Drug-related AE: Abdominal pain (dose 1.76 mg/m^2 (n=7)): 1 n | Drug-related AE: Any AE (dose 1.76 mg/m^2 (n=7)): 7 n | Drug-related AE: Arthralgia (dose 1.76 mg/m^2 (n=7)): 0 n | Drug-related AE: Chills (dose 1.76 mg/m^2 (n=7)): 2 n | Drug-related AE: Constipation (dose 1.76 mg/m^2 (n=7)): 0 n | Drug-related AE: Cough (dose 1.76 mg/m^2 (n=7)): 2 n | Drug-related AE: Decreased appetite (dose 1.76 mg/m^2 (n=7)): 1 n | Drug-related AE: Decreased platelet count (dose 1.76 mg/m^2 (n=7)): 1 n | Drug-related AE: Diarrhea (dose 1.76 mg/m^2 (n=7)): 3 n | Drug-related AE: Dysgeusia (dose 1.76 mg/m^2 (n=7)): 2 n | Drug-related AE: Fatigue (dose 1.76 mg/m^2 (n=7)): 4 n | Drug-related AE: Headache (dose 1.76 mg/m^2 (n=7)): 2 n | Drug-related AE: Hypokalemia (dose 1.76 mg/m^2 (n=7)): 1 n | Drug-related AE: Lymphopenia (dose 1.76 mg/m^2 (n=7)): 0 n | Drug-related AE: Nausea (dose 1.76 mg/m^2 (n=7)): 3 n | Drug-related AE: Neutropenia (dose 1.76 mg/m^2 (n=7)): 1 n | Drug-related AE: Oral herpes (dose 1.76 mg/m^2 (n=7)): 1 n | Drug-related AE: Pain in extremity (dose 1.76 mg/m^2 (n=7)): 0 n

— article PMC4220649 (Blood Cancer Journal, 2014)
